Experimental data published in ChEMBL document CHEMBL3853320, “Discovery of Imidazoquinolines as a Novel Class of Potent, Selective, and in Vivo Efficacious Cancer Osaka Thyroid (COT) Kinase Inhibitors” (J Med Chem, 2016).
pIC50: −log10 of the molar value. ≈ marks a conversion by molar mass, not a printed value. Calls of active or inactive are those of the source. The calls are words filed in the database; no cut-off is given here.

Legend:
[1] = biological target: T1, Mitogen-activated protein kinase kinase kinase 8 (Homo sapiens, UniProt P41279); experiment: Inhibition of human COT (66 to 395 residues) expressed in Sf21 cells using 5-Fluo-Ahx-AGAGSGQLIDSNleANSFVGTR-NH2 as substrate after 60 mins by caliper microfluidic mobility shift assay
Canis familiaris = experiment: Antiinflammatory activity in MSU-induced beagle dog acute synovitis model assessed as prevention of inflammation-driven lameness at 0.2 mg/kg, po administered once a week 3 hrs post MSU injection measured after 6 hrs post last dose; assay type: functional, organism-based; details: Canis lupus familiaris
Procedure, shortened: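 Lameness was induced in dogs by uric acid injection into the joint. Treatment was vehicle, test article at 5 or 15 mg/kg, or meloxicam 0.2 mg/kg. Vertical peak force of the affected limb was measured on a force plate while trotting. The read-out was the time after treatment for that force to recover to 60% of the value measured before lameness.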

[2] = Inhibition of MEK/ERK signaling pathway in TNFalpha-stimulated human A431 cells transfected with COT siRNA assessed as reduction in ERK1/2 phosphorylation incubated for 60 mins followed by stimulation with TNFalpha for 10 mins by Western blot analysis; assay type: cell-based; details: A-431
[3] = Inhibition of MEK/ERK signaling pathway in EGF-stimulated human A431 cells transfected with COT siRNA assessed as reduction in ERK1/2 phosphorylation incubated for 60 mins followed by stimulation with EGF for 10 mins by Western blot analysis; assay type: cell-based; details: A-431
[4] = biological target: T1, Mitogen-activated protein kinase kinase kinase 8; experiment: Inhibition of COT in LPS-stimulated human PBMC assessed as reduction in ERK1/2 phosphorylation incubated for 60 mins followed by LPS stimulation for 12 mins by flow cytometric analysis
Procedure, shortened: (§1)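 Primary human PBMCs were stimulated with LPS. Read-outs were pERK, TNFα release, or p65 phosphorylation, each reported as IC50.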

[5] = biological target: T1, Mitogen-activated protein kinase kinase kinase 8; experiment: Inhibition of COT in LPS-stimulated human PBMC assessed as reduction in TNFalpha release incubated for 1 hr followed by stimulation with LPS for 4 hrs by HTRF assay; procedure, shortened: as §1
[6] = Inhibition of NFkappaB pathway in LPS-stimulated human PBMC assessed as reduction in p65 phosphorylation incubated for 60 mins followed by LPS stimulation for 12 mins by flow cytometric analysis analysis; procedure, shortened: as §1
[7] = biological target: Receptor-type tyrosine-protein kinase FLT3 (Homo sapiens, UniProt P36888, D835Y); experiment: Inhibition of FLT3 (563 to 993 residues) D835Y mutant (unknown origin) after 60 mins in presence of ATP by caliper microfluidic mobility shift assay
[8] = biological target: MAP kinase-interacting serine/threonine-protein kinase 2 (Homo sapiens, UniProt Q9HBH9); experiment: Inhibition of MKNK2 (unknown origin) after 60 mins in presence of ATP by caliper microfluidic mobility shift assay
[9] = Octanol-water partition coefficient, log P of the compound by shake-flask method; assay type: physicochemical
[10] = biological target: T1, Mitogen-activated protein kinase kinase kinase 8; experiment: Inhibition of COT in LPS-stimulated human whole blood assessed as reduction in TNFalpha release incubated for 30 mins followed by stimulation with LPS for 3 hrs by HTRF assay; assay type: tissue-based
Procedure, shortened: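 Human whole blood was stimulated with LPS, and TNFα release was measured as IC50.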

[11] = Equilibrium solubility of the compound at pH 6.8 after 16 hrs by mass spectrometric analysis; assay type: physicochemical; details: buffer
[12] = Equilibrium solubility of the compound at pH 4 after 16 hrs by mass spectrometric analysis; assay type: physicochemical; details: buffer
[13] = Protein binding in human plasma at 5 uM after 4 hrs by rapid equilibrium dialysis method; assay type: ADME, cell-free; details: read-out: PPB (converted)
[14] = Drug level in bile-duct cannulated Sprague-Dawley rat blood treated with N-(1-morpholinopropan-2-yl)-6-(8-(pyridin-4-yl)-1H-imidazo[4,5-c][1,7]naphthyridin-1-yl)benzo[d]thiazol-2-amine at 3 mg/kg, iv measured 1 to 4 hrs post dose; assay type: ADME, organism-based; details: in vivo
[15] = Drug level in bile-duct cannulated Sprague-Dawley rat bile treated with N-(1-morpholinopropan-2-yl)-6-(8-(pyridin-4-yl)-1H-imidazo[4,5-c][1,7]naphthyridin-1-yl)benzo[d]thiazol-2-amine at 3 mg/kg, iv measured over 8 hrs post dose; assay type: ADME, organism-based; details: in vivo
[16] = Drug level in bile-duct cannulated Sprague-Dawley rat urine treated with N-(1-morpholinopropan-2-yl)-6-(8-(pyridin-4-yl)-1H-imidazo[4,5-c][1,7]naphthyridin-1-yl)benzo[d]thiazol-2-amine at 3 mg/kg, iv measured over 8 hrs post dose; assay type: ADME, organism-based; details: in vivo
[17] = Drug level in bile-duct cannulated Sprague-Dawley rat feces treated with N-(1-morpholinopropan-2-yl)-6-(8-(pyridin-4-yl)-1H-imidazo[4,5-c][1,7]naphthyridin-1-yl)benzo[d]thiazol-2-amine at 3 mg/kg, iv measured over 8 hrs post dose; assay type: ADME, organism-based; details: in vivo
[18] = Drug level in bile-duct cannulated Sprague-Dawley rat liver treated with N-(1-morpholinopropan-2-yl)-6-(8-(thiophen-2-yl)-1H-imidazo[4,5-c][1,7]naphthyridin-1-yl)benzo[d]thiazol-2-amine at 3 mg/kg, iv measured 8 hrs post dose; assay type: ADME, organism-based; details: in vivo
[19] = Drug level in bile-duct cannulated Sprague-Dawley rat kidney treated with N-(1-morpholinopropan-2-yl)-6-(8-(thiophen-2-yl)-1H-imidazo[4,5-c][1,7]naphthyridin-1-yl)benzo[d]thiazol-2-amine at 3 mg/kg, iv measured 8 hrs post dose; assay type: ADME, organism-based; details: in vivo
[20] = Drug level in bile-duct cannulated Sprague-Dawley rat bile treated with N-(1-morpholinopropan-2-yl)-6-(8-(thiophen-2-yl)-1H-imidazo[4,5-c][1,7]naphthyridin-1-yl)benzo[d]thiazol-2-amine at 3 mg/kg, iv measured 8 hrs post dose; assay type: ADME, organism-based; details: in vivo
[21] = Drug level in bile-duct cannulated Sprague-Dawley rat urine treated with N-(1-morpholinopropan-2-yl)-6-(8-(thiophen-2-yl)-1H-imidazo[4,5-c][1,7]naphthyridin-1-yl)benzo[d]thiazol-2-amine at 3 mg/kg, iv measured 8 hrs post dose; assay type: ADME, organism-based; details: in vivo
[22] = Clearance in wild type Sprague-Dawley rat plasma at 1 mg/kg, iv; assay type: ADME, organism-based
Procedure, shortened: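 Male wild-type Sprague–Dawley rats were given 1 mg/kg intravenously. Clearance was derived from plasma.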

[23] = Half life in wild type Sprague-Dawley rat liver microsomes at 5 uM preincubated for 3 mins followed by NADPH addition measured after 1 hr by HPLC/MS analysis; assay type: ADME
[24] = Metabolic stability in Sprague-Dawley rat liver microsomes assessed as parent compound remaining at 5 uM after 1 hr in presence of NADPH by HPLC/MS analysis; assay type: ADME; details: read-out: Stability
[25] = Metabolic stability in bile-duct cannulated Sprague-Dawley rat assessed as parent compound remaining in blood at 3 mg/kg, iv measured 1 hr post dose; assay type: ADME, organism-based; details: read-out: Stability
[26] = Metabolic stability in bile-duct cannulated Sprague-Dawley rat assessed as parent compound remaining in blood at 3 mg/kg, iv measured 4 hrs post dose; assay type: ADME, organism-based; details: read-out: Stability
Procedure, shortened: (§2)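 Bile-duct cannulated rats dosed in vivo. Parent and metabolites in each matrix were expressed as relative peak areas of the drug-related components detected, at the stated sampling time or collection period post dose.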

[27] = Metabolic stability in bile-duct cannulated Sprague-Dawley rat assessed as parent compound remaining in bile at 3 mg/kg, iv measured over 8 hrs post dose; assay type: ADME, organism-based; details: read-out: Stability
[28] = Metabolic stability in bile-duct cannulated Sprague-Dawley rat assessed as parent compound remaining in urine at 3 mg/kg, iv measured over 8 hrs post dose; assay type: ADME, organism-based; details: read-out: Stability; procedure, shortened: as §2
[29] = Drug excretion in bile-duct cannulated Sprague-Dawley rat bile at 3 mg/kg, iv; assay type: ADME, organism-based; details: read-out: Drug excretion
[30] = Drug excretion in bile-duct cannulated Sprague-Dawley rat urine at 3 mg/kg, iv; assay type: ADME, organism-based; details: read-out: Drug excretion

T1 sequence (P41279 whole entry, the tested form may be a part): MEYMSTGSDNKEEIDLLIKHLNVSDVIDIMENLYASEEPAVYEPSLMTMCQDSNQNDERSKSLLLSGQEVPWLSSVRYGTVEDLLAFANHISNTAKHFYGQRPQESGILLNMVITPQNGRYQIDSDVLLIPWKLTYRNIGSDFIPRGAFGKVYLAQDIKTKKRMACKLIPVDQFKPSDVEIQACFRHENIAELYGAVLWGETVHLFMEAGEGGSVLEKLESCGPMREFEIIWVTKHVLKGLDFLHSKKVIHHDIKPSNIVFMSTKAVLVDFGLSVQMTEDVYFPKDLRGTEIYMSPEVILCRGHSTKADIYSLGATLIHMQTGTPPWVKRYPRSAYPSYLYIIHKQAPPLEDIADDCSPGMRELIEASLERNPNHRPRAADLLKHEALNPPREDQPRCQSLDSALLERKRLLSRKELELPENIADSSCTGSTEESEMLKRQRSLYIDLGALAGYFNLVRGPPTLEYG
Sequence of MAP kinase-interacting serine/threonine-protein kinase 2 (Q9HBH9 whole entry): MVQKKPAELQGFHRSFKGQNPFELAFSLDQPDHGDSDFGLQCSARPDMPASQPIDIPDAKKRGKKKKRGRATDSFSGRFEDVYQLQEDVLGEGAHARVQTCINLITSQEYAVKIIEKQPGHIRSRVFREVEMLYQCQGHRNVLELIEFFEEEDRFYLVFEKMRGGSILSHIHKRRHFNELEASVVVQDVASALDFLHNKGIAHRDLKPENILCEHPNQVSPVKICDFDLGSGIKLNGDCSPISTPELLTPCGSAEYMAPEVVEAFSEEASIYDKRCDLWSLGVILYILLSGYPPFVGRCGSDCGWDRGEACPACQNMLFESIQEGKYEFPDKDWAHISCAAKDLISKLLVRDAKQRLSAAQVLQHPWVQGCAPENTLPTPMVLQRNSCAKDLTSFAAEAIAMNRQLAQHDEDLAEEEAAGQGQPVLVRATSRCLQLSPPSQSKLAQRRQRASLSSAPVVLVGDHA

c1nc2ccc(-n3cnc4cnc5cnc(-c6cnsc6)cc5c43)cc2[nH]1
pIC50 [1]: 6.80

Cc1cccc(-c2cc3c(cn2)ncc2ncn(-c4ccc5nc[nH]c5c4)c23)c1
pIC50 [1]: 6.70

Cc1cnc(NC(=O)C2=C(O)c3ccccc3S(=O)(=O)N2C)s1
Activity (Canis familiaris): Active

Clc1cc2c(cn1)ncc1ncn(-c3ccc4nc[nH]c4c3)c12
pIC50 [1]: < 5.00

Cc1ccc(-c2cc3c(cn2)ncc2ncn(-c4ccc5nc[nH]c5c4)c23)cc1
pIC50 [1]: 5.89

c1cnc2ccc(-n3cnc4cnc5cnc(-c6ccsc6)cc5c43)cc2c1
pIC50 [1]: 7.70
pIC50 [2]: 7.21
pIC50 [3]: < 5.00
pIC50 [4]: 6.27
pIC50 [5]: 6.36
pIC50 [6]: < 4.60
pIC50 [7]: > 6.47
pIC50 [8]: > 5.85
logP [9]: 4.2
pIC50 [10]: 5.75
solubility thermodynamic at 16 h [11]: < 4 µM
solubility thermodynamic at 16 h [12]: 6 µM (≈ 2.28 µg/mL)
fraction unbound at 4 h, 5 µM [13]: < 0.01

N#CCc1ccc(-n2cnc3cnc4ccc(-c5ccsc5)cc4c32)cc1
pIC50 [1]: 5.59
logP [9]: 4.9

c1nc2ccc(-n3cnc4cnc5cnc(-c6cn[nH]c6)cc5c43)cc2[nH]1
pIC50 [1]: 6.82

c1nc2ccc(-n3cnc4cnc5cnc(N6CCCCC6)cc5c43)cc2[nH]1
pIC50 [1]: 5.46

c1cc(-c2cc3c(cn2)ncc2ncn(-c4ccc5nc[nH]c5c4)c23)ccn1
pIC50 [1]: 7.00

CC(CN1CCOCC1)Nc1nc2ccc(-n3cnc4c(=O)[nH]c5cnc(-c6ccncc6)cc5c43)cc2s1 (configuration not stated)
Drug metabolism [14]: Metabolite_Detected
Drug metabolism [15]: Metabolite_Detected
Drug metabolism [16]: Metabolite_Detected
Drug metabolism [17]: Metabolite_Detected

c1ccc(-c2cc3c(cn2)ncc2ncn(-c4ccc5nc[nH]c5c4)c23)cc1
pIC50 [1]: 7.05

CC(CN1CCOCC1)Nc1nc2ccc(-n3cnc4c(=O)[nH]c5cnc(-c6cccs6)cc5c43)cc2s1 (configuration not stated)
Drug metabolism [18]: Metabolite_Detected
Drug metabolism [19]: Metabolite_Detected
Drug metabolism [20]: Metabolite_Detected
Drug metabolism [21]: Metabolite_Detected

C1=C(c2cc3c(cn2)ncc2ncn(-c4ccc5nc[nH]c5c4)c23)CCCC1
pIC50 [1]: 5.89

c1nc2ccc(-n3cnc4cnc5cnc(-c6ccsc6)cc5c43)cc2[nH]1
pIC50 [1]: 7.40
logP [9]: 4

CC(CN1CCOCC1)Nc1nc2ccc(-n3cnc4cnc5cnc(-c6ccccc6)cc5c43)cc2s1 (configuration not stated)
pIC50 [1]: 8.05
pIC50 [4]: 6.92
pIC50 [5]: 6.89
logP [9]: 4.4
pIC50 [10]: 6.00
solubility thermodynamic at 16 h [11]: 9 µM (≈ 4.69 µg/mL)
solubility thermodynamic at 16 h [12]: > 1000 µM
fraction unbound at 4 h, 5 µM [13]: < 0.01

CC(CN1CCOCC1)Nc1nc2ccc(-n3cnc4cnc5cnc(-c6cccs6)cc5c43)cc2s1 (configuration not stated)
pIC50 [1]: 7.66
pIC50 [4]: 6.55
pIC50 [5]: 6.54
logP [9]: 5.1
clearance [22]: 40 mL/min/kg
pIC50 [10]: < 5.00
solubility thermodynamic at 16 h [11]: 13 µM (≈ 6.86 µg/mL)
solubility thermodynamic at 16 h [12]: 261 µM (≈ 138 µg/mL)
fraction unbound at 4 h, 5 µM [13]: < 0.01
half-life at 5 µM [23]: < 3 min
remaining at 1 h, 5 µM [24]: 66%
remaining at 1 h [25]: 86%
remaining at 4 h [26]: 68%
dose excreted at 8 h [27]: 4%
dose excreted at 8 h [28]: 1%
dose excreted [29]: 0.63%
dose excreted [30]: 0.63%

c1ccc(-c2cc3c(cn2)ncc2ncn(-c4ccc5ncccc5c4)c23)cc1
pIC50 [1]: 7.02
solubility thermodynamic at 16 h [11]: < 4 µM
solubility thermodynamic at 16 h [12]: < 4 µM

C[C@@H](CN1CCOCC1)Nc1ccc2cc(-n3cnc4cnc5cnc(-c6ccncc6)cc5c43)ccc2n1
pIC50 [1]: 7.42
pIC50 [4]: 6.21
pIC50 [5]: 5.90

C[C@H](CN1CCOCC1)Nc1ccc2cc(-n3cnc4cnc5cnc(-c6ccncc6)cc5c43)ccc2n1
pIC50 [1]: 8.40
pIC50 [4]: 7.52
pIC50 [5]: 7.52
logP [9]: 3.2
clearance [22]: 221 mL/min/kg
pIC50 [10]: 7.10
solubility thermodynamic at 16 h [11]: 135 µM (≈ 69.7 µg/mL)
solubility thermodynamic at 16 h [12]: > 1000 µM

c1cncc(-c2cc3c(cn2)ncc2ncn(-c4ccc5nc[nH]c5c4)c23)c1
pIC50 [1]: 6.17

N#CCc1ccc(-n2cnc3cnc4cnc(-c5ccsc5)cc4c32)cc1
pIC50 [1]: 7.30
logP [9]: 3.9

N#CCc1ccc(-n2cnc3cnc4cc(Cl)c(-c5ccsc5)cc4c32)cc1
pIC50 [1]: 6.10
logP [9]: 5.4

Cc1nc2ccc(-n3cnc4cnc5cnc(-c6ccccc6)cc5c43)cc2s1
pIC50 [1]: 7.10
solubility thermodynamic at 16 h [11]: < 4 µM
solubility thermodynamic at 16 h [12]: < 4 µM
